Experimental data published in ChEMBL document CHEMBL4028805, “Phenylthiazole Antibacterial Agents Targeting Cell Wall Synthesis Exhibit Potent Activity in Vitro and in Vivo against Vancomycin-Resistant Enterococci” (J Med Chem, 2017).
≈ marks a conversion by molar mass, not a printed value. Calls of active or inactive are those of the source.

Tests used:
[1] = tested on: Acinetobacter baumannii; test: Antibacterial activity against Acinetobacter baumanii ATCC 19606 after 18 to 22 hrs in absence of colistin by broth microdilution method; type: functional; conditions: ATCC 19606 = CIP 70.34 = JCM 6841
Method in brief: (§1)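 Broth microdilution per CLSI guidelines. Gram-negatives grown in TSB. Each strain tested alone and again with colistin at ¼ × MIC to permeabilize the outer membrane. Plates incubated at 37 °C for 18–22 h. MIC read as the lowest concentration showing no visible growth.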

[2] = tested on: Escherichia coli; test: Antibacterial activity against Escherichia coli O157:H7 ATCC 35150 after 18 to 22 hrs in absence of colistin by broth microdilution method; type: functional
[3] = tested on: Pseudomonas aeruginosa; test: Antibacterial activity against Pseudomonas aeruginosa ATCC 15442 after 18 to 22 hrs in absence of colistin by broth microdilution method; type: functional
[4] = tested on: Escherichia coli; test: Antibacterial activity against Escherichia coli 1411 harboring delta-acrAB after 18 to 22 hrs in absence of colistin by broth microdilution method; type: functional
[5] = tested on: Acinetobacter baumannii; test: Antibacterial activity against Acinetobacter baumanii ATCC 19606 after 18 to 22 hrs in presence of 1/4 times MIC colistin by broth microdilution method; type: functional; conditions: ATCC 19606 = CIP 70.34 = JCM 6841; method in brief: as §1
[6] = tested on: Klebsiella pneumoniae; test: Antibacterial activity against Klebsiella pneumoniae BAA-1706 after 18 to 22 hrs in presence of 1/4 times MIC colistin by broth microdilution method; type: functional; method in brief: as §1
[7] = tested on: Enterococcus faecalis; test: Antibacterial activity against Enterococcus faecalis ATCC 31975 at 4 to 8 times MIC after 48 hrs by broth microdillution method; type: functional
Method in brief: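 Single-step resistance selection. Cultures of 5 × 10^8 to 5 × 10^10 CFU/mL spread on TSA containing compound at 2×, 4× or 8× MIC and incubated aerobically at 37 °C for 48 h. Colony MICs rechecked by broth microdilution. Frequency calculated as resistant colonies per inoculum.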

[8] = tested on: Enterococcus faecalis; test: Antibacterial activity against vancomycin-resistant Enterococcus faecalis ATCC 51299 assessed as ratio of MIC after and before 6 serial passages measured after 18 hrs by broth microdillution method; type: functional
Method in brief: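 Multi-step selection over 14 passages in two weeks. McFarland 0.5 inoculum diluted 1:300 in TSB (E. faecalis) or BHI (E. faecium) to 1 × 10^5 CFU/mL. Each passage reinoculated at ~5 × 10^5 CFU/mL from the sub-inhibitory well of the previous plate. Compounds serially diluted in triplicate, incubated ≥18 h at 37 °C, MIC read visually. Resistance defined as >4-fold MIC rise.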

[9] = tested on: Escherichia coli; test: Antibacterial activity against tolC deficient Escherichia coli assessed as formation of spheroplasts at 25 ug/ml after 2 hrs in presence of sucrose by FM4-64/DAPI/SYTOX green staining-based deconvolution microscopic analysis; type: functional
[10] = tested on: Escherichia coli; test: Antibacterial activity against tolC deficient Escherichia coli assessed as cell lysis at 25 ug/ml after 30 mins in presence of sucrose by FM4-64/DAPI/SYTOX Green staining-based deconvolution microscopic analysis; type: functional
[11] = tested on: Bacillus subtilis; test: Antibacterial activity against Bacillus subtilis assessed as cell lysis at 5 times MIC after 30 mins by sytox green staining-based deconvolution microscopic analysis; type: functional
Method in brief: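 B. subtilis grown in LB at 37 °C to OD600 ~0.2 and treated, with or without MSM for osmotic stabilization, for 30 min or 2 h. Stained with FM 4-64 (1 μg/mL), DAPI (1 μg/mL) and SYTOX Green (1 μg/mL) to score permeability. Examined by deconvolution and phase-contrast microscopy.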

[12] = tested on: Bacillus subtilis; test: Antibacterial activity against Bacillus subtilis assessed as misshapen cells at 5 times MIC after 2 hrs in presence of methylsulfonyl methane by phase contrast microscopic analysis; type: functional
Method in brief: (§2)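 B. subtilis grown in LB at 37 °C to OD600 ~0.2, then treated at 5 × MIC with MSM for osmotic stabilisation. At 2 h, stained with FM 4-64 (1 μg/mL), DAPI (1 μg/mL) and SYTOX Green (1 μg/mL). Imaged by deconvolution fluorescence and phase contrast microscopy.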

[13] = tested on: Bacillus subtilis; test: Antibacterial activity against Bacillus subtilis assessed as bending of cells at 5 times MIC after 2 hrs in presence of methylsulfonyl methane by phase contrast microscopic analysis; type: functional; method in brief: as §2
[14] = tested on: Bacillus subtilis; test: Antibacterial activity against Bacillus subtilis assessed as pool of membranes at 5 times MIC after 2 hrs in presence of methylsulfonyl methane by phase contrast microscopic analysis; type: functional; method in brief: as §2
[15] = molecular target: T1, Farnesyl pyrophosphate synthase (Homo sapiens, UniProt P14324); test: Inhibition of human FPPS
T1 sequence (P14324 whole entry): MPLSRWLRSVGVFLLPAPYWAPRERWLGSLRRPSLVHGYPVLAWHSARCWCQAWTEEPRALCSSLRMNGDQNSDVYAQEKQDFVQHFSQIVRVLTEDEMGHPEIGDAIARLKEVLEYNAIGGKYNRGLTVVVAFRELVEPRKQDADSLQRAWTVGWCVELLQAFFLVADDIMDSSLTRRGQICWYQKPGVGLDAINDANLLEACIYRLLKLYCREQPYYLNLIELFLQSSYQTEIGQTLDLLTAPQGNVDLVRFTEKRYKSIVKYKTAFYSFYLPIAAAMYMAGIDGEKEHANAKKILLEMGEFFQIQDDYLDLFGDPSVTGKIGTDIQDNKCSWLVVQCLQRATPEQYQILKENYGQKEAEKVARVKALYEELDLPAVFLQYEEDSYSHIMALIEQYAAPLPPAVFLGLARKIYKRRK

[16] = tested on: Enterococcus faecium; test: Potentiation of vancomycin-induced antibacterial activity against Enterococcus faecium HM-968 assessed as fold reduction in vancomycin MIC preincubated for 30 mins followed by vancomycin addition measured after 18 to 21 hrs; type: functional
Method in brief: (§3)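 VRE suspensions at 5×10^5 CFU/mL preincubated with compound at ½ × MIC for 30 min at room temperature. […] Fold reduction calculated as vancomycin MIC alone over MIC in combination.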

[17] = tested on: Enterococcus faecalis; test: Potentiation of vancomycin-induced antibacterial activity against Enterococcus faecalis HM-201 assessed as fold reduction in vancomycin MIC preincubated for 30 mins followed by vancomycin addition measured after 18 to 21 hrs; type: functional; method in brief: as §3
[18] = tested on: Enterococcus faecalis; test: Potentiation of vancomycin-induced antibacterial activity against Enterococcus faecalis HM-934 assessed as fold reduction in vancomycin MIC preincubated for 30 mins followed by vancomycin addition measured after 18 to 21 hrs; type: functional; method in brief: as §3
[19] = tested on: Enterococcus faecium; test: Potentiation of gentamicin-induced antibacterial activity against Enterococcus faecium ATCC 700221 assessed as gentamicin MIC preincubated for 30 mins followed by gentamicin addition measured after 18 to 21 hrs; type: functional
Method in brief: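 Enterococcal suspensions at 5×10^5 CFU/mL preincubated with compound at ½ × MIC for 30 min at room temperature.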

[20] = tested on: Enterococcus faecalis; test: Synergistic antimicrobial activity against Enterococcus faecalis ATCC 49533 after 20 hrs in presence of ciprofloxacin by checkerboard assay; type: functional
Method in brief: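 Checkerboard in TSB with a starting inoculum of 1×10^5 CFU/mL. Compound and antibiotic diluted from 2× or 4× MIC along perpendicular axes. Incubated 20 h at 37 °C. ΣFIC calculated: ≤0.5 synergy, >0.5 to <2 additive, 2–4 indifference, >4 antagonism.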

[21] = tested on: Caenorhabditis elegans; test: Toxicity in Caenorhabditis elegans AU37 assessed as worm survival at 20 ug/ml after 24 hrs by microscopic analysis; conditions: caenorhabditis elegans, 24 h
Method in brief: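 Adult C. elegans AU37, 15–20 per well, exposed in triplicate to 10 or 20 μg/mL, with sterile water as negative control. Viability checked by microscopy. Result reported as percent viable worms after 24 h exposure.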

CCCCc1ccc(-c2nc(C)c(/C(C)=N/NC(=N)N)s2)cc1
MIC [1]: 8 µg/mL (≈ 24.3 µM) | MIC [2]: 16 µg/mL (≈ 48.6 µM) | MIC [3]: 64 µg/mL (≈ 194 µM) | MIC [4]: 4 µg/mL (≈ 12.1 µM) | MIC [5]: 1 µg/mL | MIC [6]: 1 µg/mL | Activity [7]: Active | Ratio [8]: 1 | Activity [9]: Active | Activity [10]: Active | Activity [11]: 95% | Activity [12]: Active | Activity [13]: Active | Activity [14]: Active | inhibition (INH) [15]: Not Active | Activity [16]: inactive | Activity [17]: inactive | Activity [18]: inactive | Activity [19]: inactive | fractional inhibitory concentration index (FICI) [20]: 0.63 - 1 | Activity [21]: Non-Toxic
